Reference: ChEMBL document CHEMBL3826914, “Selective photodepletion of malignant T cells in extracorporeal photopheresis with selenorhodamine photosensitizers” (Bioorg Med Chem, 2016)

Tested on: ABCB1
Test: Permeability from apical to basolateral side in dog MDCK2-MDR1 cells expressing ABCB1 at 5 uM after 30 mins in presence of compound 15 by LC-MS/MS analysis
Assay type: ADME, cell-based, Canis lupus familiaris, MDCK-II
Conditions: MDCK-MDR1, with compound 15 (concentration not stated), read-out: permeability
Summary of the method: (§1)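 MDR1-transfected MDCKII cells (passage 16–42) were seeded at 50,000 cells cm^-2 on Transwell filters and used on day 6. Monolayers were rinsed in DPBS with 10^-2 M HEPES, pH 7.4, at 37 °C. They were preincubated 30 min in 4.3 mg/mL BSA/DPBSH with or without 5×10^-6 M P-gp inhibitor. 5 μM dye was added apically or basolaterally and samples taken after 1 h at 37 °C with nutation. Quantitation was by LC-MS/MS; P_passive is the mean of P_AB and P_BA under full inhibition. Mean ± SD.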

SMILES	Papp A→B at 0.5 h, 5 µM [×10⁻⁶ cm/s]
CN1CCC(C)(C)c2cc3c(cc21)[Se]c1cc2c(cc1=C3c1ccc(C(=O)N3CCCCC3)s1)C(C)(C)CC[N+]=2C.[Cl-]	0.051

Tested on: not listed separately
Test: Drug extrusion in human CD8 positive cells assessed as change in mean fluorescence intensity at 5 x 10^-8 M preincubated for 20 mins followed by growth in photosensitizer-free media for 30 mins by flow cytometric analysis relative to control
Assay type: cell-based
Conditions: 0.5 h, 0.05 µM

SMILES	Activity [%]
CN1CCC(C)(C)c2cc3c(cc21)[Se]c1cc2c(cc1=C3c1ccc(C(=O)N3CCCCC3)s1)C(C)(C)CC[N+]=2C.[Cl-]	76.2

Tested on: ABCB1
Test: Permeability from apical to basolateral side in dog MDCK2-MDR1 cells expressing ABCB1 at 5 uM after 30 mins in absence of compound 15 by LC-MS/MS analysis
Assay type: ADME, cell-based, Canis lupus familiaris, MDCK-II
Conditions: MDCK-MDR1, read-out: permeability
Summary of the method: as §1

SMILES	Papp A→B at 0.5 h, 5 µM [×10⁻⁶ cm/s]
CN1CCC(C)(C)c2cc3c(cc21)[Se]c1cc2c(cc1=C3c1ccc(C(=O)N3CCCCC3)s1)C(C)(C)CC[N+]=2C.[Cl-]	0.18

Tested on: not listed separately
Test: Drug extrusion in SEB-stimulated human CD25 positive cells assessed as mean fluorescence intensity at 5 x 10^-8 M preincubated for 20 mins followed by growth in photosensitizer-free media for 30 mins by flow cytometric analysis relative to control
Conditions: 0.5 h, 0.05 µM

SMILES	Flu intensity [a.u.]
CN1CCC(C)(C)c2cc3c(cc21)[Se]c1cc2c(cc1=C3c1ccc(C(=O)N3CCCCC3)s1)C(C)(C)CC[N+]=2C.[Cl-]	7300

Tested on: ABCB1
Test: Permeability from basolateral to apical side in dog MDCK2-MDR1 cells expressing ABCB1 at 5 uM after 30 mins in presence of compound 15 by LC-MS/MS analysis
Assay type: ADME, cell-based, Canis lupus familiaris, MDCK-II
Conditions: MDCK-MDR1, with compound 15 (concentration not stated), read-out: permeability
Summary of the method: as §1

SMILES	Papp B→A at 0.5 h, 5 µM [×10⁻⁶ cm/s]
CN1CCC(C)(C)c2cc3c(cc21)[Se]c1cc2c(cc1=C3c1ccc(C(=O)N3CCCCC3)s1)C(C)(C)CC[N+]=2C.[Cl-]	0.4

Tested on: ABCB1
Test: Permeability from basolateral to apical side in dog MDCK2-MDR1 cells expressing ABCB1 at 5 uM after 30 mins in absence of compound 15 by LC-MS/MS analysis
Assay type: ADME, cell-based, Canis lupus familiaris, MDCK-II
Conditions: MDCK-MDR1, read-out: permeability
Summary of the method: as §1

SMILES	Papp B→A at 0.5 h, 5 µM [×10⁻⁶ cm/s]
CN1CCC(C)(C)c2cc3c(cc21)[Se]c1cc2c(cc1=C3c1ccc(C(=O)N3CCCCC3)s1)C(C)(C)CC[N+]=2C.[Cl-]	6.5

Tested on: not listed separately
Test: Drug uptake in SEB-stimulated human CD25 positive cells assessed as mean fluorescence intensity at 5 x 10^-8 M preincubated for 20 mins followed by growth in photosensitizer-free media for 30 mins by flow cytometric analysis relative to control
Conditions: 0.5 h, 0.05 µM

SMILES	Flu intensity [a.u.]
CN1CCC(C)(C)c2cc3c(cc21)[Se]c1cc2c(cc1=C3c1ccc(C(=O)N3CCCCC3)s1)C(C)(C)CC[N+]=2C.[Cl-]	10900

Tested on: HuT78
Conditions: human, hut78, 0.5 h, 0.075 µM

SMILES	Flu intensity [a.u.]
CN1CCC(C)(C)c2cc3c(cc21)[Se]c1cc2c(cc1=C3c1ccc(C(=O)N3CCCCC3)s1)C(C)(C)CC[N+]=2C.[Cl-]	9130

Tested on: not listed separately
Test: Drug extrusion in human CD3 positive cells assessed as change in mean fluorescence intensity at 5 x 10^-8 M preincubated for 20 mins followed by growth in photosensitizer-free media for 30 mins by flow cytometric analysis relative to control
Assay type: cell-based
Conditions: 0.5 h, 0.05 µM

SMILES	Activity [%]
CN1CCC(C)(C)c2cc3c(cc21)[Se]c1cc2c(cc1=C3c1ccc(C(=O)N3CCCCC3)s1)C(C)(C)CC[N+]=2C.[Cl-]	51.3

Tested on: HuT78
Conditions: human, hut78, 0.5 h, 0.075 µM
Remark: another data set of the same source

SMILES	Flu intensity [a.u.]
CN1CCC(C)(C)c2cc3c(cc21)[Se]c1cc2c(cc1=C3c1ccc(C(=O)N3CCCCC3)s1)C(C)(C)CC[N+]=2C.[Cl-]	6240

Tested on: not listed separately
Test: (§2) Phototoxicity human CD4 positive cells co-cultured with GFP expressing human HUT78 cells assessed as cell survival at 7.5 x 10^-8 M preincubated 20 mins in photosensitizer media followed by growth in photosensitizer-free media for 30 mins measured 18 hrs after exposure to 5 J/cm2 irradiation by FACS analysis
Assay type: cell-based
Conditions: read-out: Survival
Summary of the method: (§3)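 Non-stimulated PBMCs from healthy donors (Ficoll-separated) were mixed 5:1 with GFP-transfected, sorted (>98%) HUT-78 cells. Cells took up 7.5×10^-8 M photosensitizer for 20 min, then spent 30 min in dye-free medium. They were exposed to 5 J cm^-2 light (600 nm LED) with rotation at 180 rpm. Survival was gated by FACS (GFP, CD3, CD4, CD8) 18 h later versus non-irradiated controls. Triplicate; mean ± SEM.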

SMILES	viability at 18 h, 0.075 µM [%]
CN1CCC(C)(C)c2cc3c(cc21)[Se]c1cc2c(cc1=C3c1ccc(C(=O)N3CCCCC3)s1)C(C)(C)CC[N+]=2C.[Cl-]	1.1

Tested on: HuT78
Test: Drug uptake in GFP expressing human HUT78 cells co-cultured with non-stimulated human PBMC cells assessed as change in mean fluorescence intensity at 7.5 x 10^-8 M after 20 mins followed by growth in photosensitizer-free media for 30 mins by flow cytometric analysis relative to control
Assay type: cell-based
Conditions: hut78, 0.5 h, 0.075 µM

SMILES	Activity [%]
CN1CCC(C)(C)c2cc3c(cc21)[Se]c1cc2c(cc1=C3c1ccc(C(=O)N3CCCCC3)s1)C(C)(C)CC[N+]=2C.[Cl-]	43.1

Tested on: not listed separately
Test: Drug extrusion in human CD4 positive cells assessed as change in mean fluorescence intensity at 5 x 10^-8 M preincubated for 20 mins followed by growth in photosensitizer-free media for 30 mins by flow cytometric analysis relative to control
Assay type: cell-based
Conditions: 0.5 h, 0.05 µM

SMILES	Activity [%]
CN1CCC(C)(C)c2cc3c(cc21)[Se]c1cc2c(cc1=C3c1ccc(C(=O)N3CCCCC3)s1)C(C)(C)CC[N+]=2C.[Cl-]	53.3

Tested on: not listed separately
Test: Drug extrusion in SEB-stimulated human CD25 negative cells assessed as mean fluorescence intensity at 5 x 10^-8 M preincubated for 20 mins followed by growth in photosensitizer-free media for 30 mins by flow cytometric analysis relative to control
Conditions: 0.5 h, 0.05 µM

SMILES	Flu intensity [a.u.]
CN1CCC(C)(C)c2cc3c(cc21)[Se]c1cc2c(cc1=C3c1ccc(C(=O)N3CCCCC3)s1)C(C)(C)CC[N+]=2C.[Cl-]	1100

Tested on: HuT78
Test: as §2, with “in” for “human CD4 positive cells co-cultured with”, “HUT78 cells co-cultured with human PBMC” for “HUT78”
Assay type: functional
Conditions: HuT78, light or radiation study, read-out: Survival
Summary of the method: as §3

SMILES	viability at 0.075 µM [%]
CN1CCC(C)(C)c2cc3c(cc21)[Se]c1cc2c(cc1=C3c1ccc(C(=O)N3CCCCC3)s1)C(C)(C)CC[N+]=2C.[Cl-]	2.4

Tested on: not listed separately
Test: N-octanol/water partition coefficient, logP of the compound at 23 degC after 1 hr by HPLC based shake flask method
Assay type: physicochemical
Conditions: not given
Summary of the method: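 Shake-flask method using 1-octanol: 3–5 min of mixing, then 1 h settling. Equilibration and measurement were at 23 °C, in triplicate.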

SMILES	logP
CN1CCC(C)(C)c2cc3c(cc21)[Se]c1cc2c(cc1=C3c1ccc(C(=O)N3CCCCC3)s1)C(C)(C)CC[N+]=2C.[Cl-]	3.42

Tested on: not listed separately
Test: as §2, with “CD3” for “CD4”
Assay type: cell-based
Conditions: read-out: Survival
Summary of the method: as §3

SMILES	viability at 18 h, 0.075 µM [%]
CN1CCC(C)(C)c2cc3c(cc21)[Se]c1cc2c(cc1=C3c1ccc(C(=O)N3CCCCC3)s1)C(C)(C)CC[N+]=2C.[Cl-]	7.2

Tested on: not listed separately
Test: Drug extrusion in SEB-stimulated human CD25 negative cells assessed as change in mean fluorescence intensity at 5 x 10^-8 M preincubated for 20 mins followed by growth in photosensitizer-free media for 30 mins by flow cytometric analysis relative to control
Conditions: 0.5 h, 0.05 µM

SMILES	Activity [%]
CN1CCC(C)(C)c2cc3c(cc21)[Se]c1cc2c(cc1=C3c1ccc(C(=O)N3CCCCC3)s1)C(C)(C)CC[N+]=2C.[Cl-]	58

Tested on: not listed separately
Test: as §2, with “CD8” for “CD4”
Assay type: cell-based
Conditions: read-out: Survival
Summary of the method: as §3

SMILES	viability at 18 h, 0.075 µM [%]
CN1CCC(C)(C)c2cc3c(cc21)[Se]c1cc2c(cc1=C3c1ccc(C(=O)N3CCCCC3)s1)C(C)(C)CC[N+]=2C.[Cl-]	42.4

Tested on: not listed separately
Test: Drug extrusion in SEB-stimulated human CD25 positive cells assessed as change in mean fluorescence intensity at 5 x 10^-8 M preincubated for 20 mins followed by growth in photosensitizer-free media for 30 mins by flow cytometric analysis relative to control
Conditions: 0.5 h, 0.05 µM

SMILES	Activity [%]
CN1CCC(C)(C)c2cc3c(cc21)[Se]c1cc2c(cc1=C3c1ccc(C(=O)N3CCCCC3)s1)C(C)(C)CC[N+]=2C.[Cl-]	33.5

Tested on: ABCB1
Test: Passive permeability in dog MDCK2-MDR1 cells expressing ABCB1 at 5 uM after 30 mins in presence of compound 15 by LC-MS/MS analysis
Assay type: ADME, cell-based, Canis lupus familiaris, MDCK-II
Conditions: MDCK-MDR1, with compound 15 (concentration not stated), read-out: permeability
Summary of the method: as §1

SMILES	Papp at 0.5 h, 5 µM [×10⁻⁶ cm/s]
CN1CCC(C)(C)c2cc3c(cc21)[Se]c1cc2c(cc1=C3c1ccc(C(=O)N3CCCCC3)s1)C(C)(C)CC[N+]=2C.[Cl-]	0.2

Tested on: not listed separately
Test: Drug uptake in SEB-stimulated human CD25 negative cells assessed as mean fluorescence intensity at 5 x 10^-8 M preincubated for 20 mins followed by growth in photosensitizer-free media for 30 mins by flow cytometric analysis relative to control
Conditions: 0.5 h, 0.05 µM

SMILES	Flu intensity [a.u.]
CN1CCC(C)(C)c2cc3c(cc21)[Se]c1cc2c(cc1=C3c1ccc(C(=O)N3CCCCC3)s1)C(C)(C)CC[N+]=2C.[Cl-]	2500
